Laboratory results reported in ChEMBL document CHEMBL1126315, “Pyrrolobenzodiazepines and related systems. 2. Synthesis and biological properties of isonoraptazepine derivatives” (1992).

Experiments:
Assay type in all cases: functional
Mus musculus [1] = assay: Compound was tested for total number of falls in 100 seconds after intraperitoneal administration of 37.5 mg/Kg in mice by rotarod test
Procedure, shortened: (§1)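 Mice (Swiss inbred, 5 male + 5 female per group) dosed ip in 1% Tween 80; Rota-Rod motor coordination assessed 80 min later. Falls counted over a 100 s observation period. Mean ± SEM vs vehicle controls, Dunnett t test.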

Mus musculus [2] = assay: Rotation number in mice was determined at 15 minutes after a dose of 10 mg/Kg
Procedure, shortened: (§2)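 Nomura water-wheel test: Swiss inbred mice (5 male, 5 female per group) dosed ip in 1% Tween 80, placed in a water tank with central wheel 1 h later. Wheel rotations counted by photointerrupter on the shaft, read at 9, 12 and 15 min. Mean ± SD vs vehicle controls.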

Mus musculus [3] = assay: Rotation number in mice was determined at 9 minutes after a dose of 10 mg/Kg; procedure, shortened: as §2
Mus musculus [4] = assay: Rotation number in mice was determined at 12 minutes after a dose of 10 mg/Kg; procedure, shortened: as §2
Mus musculus [5] = assay: Compound was tested for myorelaxant action (time in seconds on the horizontal wire with forelegs) after intraperitoneal administration of 37.5 mg/Kg in mice by traction test
Procedure, shortened: (§3)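 Traction test on Swiss inbred mice, 10 per group (5 male, 5 female), dosed ip in 1% Tween 80; run 70 min after dosing. Time for animals to place hind legs on horizontal wire recorded in seconds. Mean ± SEM vs vehicle-treated controls, Dunnett t test.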

Mus musculus [6] = assay: Compound was tested for total number of movements in 5 minutes after intraperitoneal administration of 37.5 mg/Kg in mice
Procedure, shortened: (§4)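 Open-field spontaneous activity 60 min after ip dosing in 1% Tween 80; Swiss inbred mice, 10 per group (5 male, 5 female), placed singly in 19 × 25 cm cages and monitored continuously for 5 min. Total movements as mean ± SEM vs vehicle controls.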

Mus musculus [7] = assay: Total number of falls in 100 seconds after intraperitoneal administration of 75 mg/Kg in mice by rotarod test; procedure, shortened: as §1
Mus musculus [8] = assay: Total number of explored holes in 5 minutes after intraperitoneal administration of 75 mg/Kg in mice
Procedure, shortened: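 Hole-board exploration at 65 min after ip dosing (1% Tween 80 vehicle) in Swiss inbred mice, 10 per group (5 male, 5 female). Holes explored counted by infrared detector below the hole lines over 5 min. Mean ± SEM vs vehicle controls, Dunnett t test.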

Mus musculus [9] = assay: Total number of movements in 5 minutes after intraperitoneal administration of 75 mg/Kg in mice; procedure, shortened: as §4
Mus musculus [10] = assay: Myorelaxant action (time in seconds on the horizontal wire with forelegs) after intraperitoneal administration of 75 mg/Kg in mice by traction test; procedure, shortened: as §3
Mus musculus [11] = assay: Compound at an intraperitoneal dose of 10 mg/Kg was tested for the inhibition of abdominal constriction in mice; details: Abdomen, ip
Procedure, shortened: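 Swiss inbred mice (25 ± 3 g), 10 per group (5 male, 5 female), given compound ip in 1% Tween 80. Clonidine 0.1 mg/kg po 30 min later, then phenylquinone 3.75 mg/kg ip in 5% aqueous ethanol 20 min after that. Writhing counted by observer over 10 min starting 5 min post-injection; % inhibition relative to controls.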

Mus musculus [12] = assay: Writhing number was determined against clonidine induced analgesia by the compound at an intraperitoneal dose of 10 mg/Kg in mice
Mus musculus [13] = assay: Compound was tested for total number of falls in 100 seconds after intraperitoneal administration of 10 mg/Kg in mice by rotarod test
Procedure, shortened: (§5)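 Swiss inbred mice (25 ± 3 g), groups of 10 (5 male, 5 female), given drug ip in 1% Tween 80; vehicle-treated controls. Single sequence per animal: open-field movements counted over 5 min at 60 min, hole-board explorations (infrared counting, 5 min) at 65 min, traction-test wire time at 70 min, Rota-Rod falls over 100 s at 80 min. Mean ± SEM, Dunnett t test.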

Mus musculus [14] = assay: Compound was tested for total number of explored holes in 5 minutes after intraperitoneal administration of 10 mg/Kg in mice; procedure, shortened: as §5
Mus musculus [15] = assay: Rotation number in mice was determined at 15 minutes after a dose of 2.5 mg/Kg
Procedure, shortened: (§6)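 Nomura water-wheel test in Swiss inbred mice (25 ± 3 g), groups of 10 (5 male, 5 female). Drug given ip in 1% Tween 80, single dose. Mouse placed in a water tank with a central wheel 1 h after dosing. Wheel rotations counted by photointerrupter, read at 9, 12 and 15 min. Mean ± SD versus vehicle controls.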

Mus musculus [16] = assay: Rotation number in mice was determined at 15 minutes after a dose of 5 mg/Kg; procedure, shortened: as §6
Mus musculus [17] = assay: Rotation number in mice was determined at 9 minutes after a dose of 2.5 mg/Kg; procedure, shortened: as §6
Mus musculus [18] = assay: Rotation number in mice was determined at 9 minutes after a dose of 5 mg/Kg; procedure, shortened: as §6
Mus musculus [19] = assay: Compound was tested for total number of movements in 5 minutes after intraperitoneal administration of 10 mg/Kg in mice; procedure, shortened: as §5
Mus musculus [20] = assay: Rotation number in mice was determined at 12 minutes after a dose of 2.5 mg/Kg; procedure, shortened: as §6
Mus musculus [21] = assay: Rotation number in mice was determined at 12 minutes after a dose of 5 mg/Kg; procedure, shortened: as §6
Mus musculus [22] = assay: Compound was tested for myorelaxant action (time in seconds on the horizontal wire with forelegs) after intraperitoneal administration of 10 mg/Kg in mice by traction test; procedure, shortened: as §5

Row | SMILES | Rotation number (Mus musculus [2]) | Rotation number (Mus musculus [3]) | Rotation number (Mus musculus [4]) | Activity (Mus musculus [7]) | Exploratory activity (Mus musculus [8]) | Spontaneous motor activity (Mus musculus [9]) | Time (Mus musculus [10]) | also measured
1 | c1ccc2c(c1)CN1CCNCC1c1cccn1-2 (stereo unspecified) | 12 | 17 | 10 |  |  |  |  | Activity (Mus musculus [1]): 3; Time (Mus musculus [5]): 4.9 s; Spontaneous motor activity (Mus musculus [6]): 111
2 | O=C1CNCC2c3cccn3-c3ccccc3CN12 (stereo unspecified) | 10 | 15 | 17 |  |  |  |  | 
3 | CN1CCN2Cc3ccccc3-n3cccc3C2C1 (stereo unspecified) | 11 | 21 | 16 | 5 | 3.8 | 96 | 4.4 s | 
4 | O=C1CN(Cc2ccc(F)cc2)CC2c3cccn3-c3ccccc3CN12 (stereo unspecified) |  |  |  | 1.8 | 6 | 178 | 4.2 s | 
5 | CN1CC(=O)N2Cc3ccccc3-n3cccc3C2C1 (stereo unspecified) | 10 | 17 | 14 | 8.7 | 13 | 90 | 1 s | 
6 | CCN1CC(=O)N2Cc3ccccc3-n3cccc3C2C1 (stereo unspecified) | 22 | 22 | 17 | 0.4 | 9.8 | 285 | 2.1 s | 
7 | CC(=O)N1CC(=O)N2Cc3ccccc3-n3cccc3C2C1 (stereo unspecified) | 49 | 54 | 57 | 1 | 10.7 | 121 | 3.5 s | 
8 | CC(=O)N1CCN2Cc3ccccc3-n3cccc3C2C1 (stereo unspecified) | 17 | 21 | 23 |  |  |  |  | 
9 | O=C1NCC(=O)N2Cc3ccccc3-n3cccc3C12 (stereo unspecified) | 11 | 18 | 15 | 2.5 | 14.7 | 247 | 5.5 s | inhibition in vivo at 10 mg/kg (Mus musculus [11]): 43%; Writhing number (Mus musculus [12]): 12
10 | O=C1CN(Cc2ccccc2)CC2c3cccn3-c3ccccc3CN12 (stereo unspecified) | 31 | 45 | 41 |  |  |  |  | 
11 | C=CCN1CCN2Cc3ccccc3-n3cccc3C2C1 (stereo unspecified) | 14 | 16 | 16 |  |  |  |  | 
12 | O=C1CC2c3cccn3-c3ccccc3CN2C(=O)CN1 (stereo unspecified) | 27 | 35 | 27 | 0.6 | 17.2 | 173 | 2.3 s | 
13 | O=C(c1ccc(Cl)cc1)N1CCN2Cc3ccccc3-n3cccc3C2C1 (stereo unspecified) | 7 | 7 | 6 |  |  |  |  | 
14 | Clc1ccc(CN2CCN3Cc4ccccc4-n4cccc4C3C2)cc1 (stereo unspecified) | 11 | 22 | 14 | 2.1 | 9.3 | 142 | 2 s | 
15 | O=C1CN(Cc2ccc(Cl)cc2)CC2c3cccn3-c3ccccc3CN12 (stereo unspecified) |  |  |  |  |  |  |  | inhibition in vivo at 10 mg/kg (Mus musculus [11]): 63%; Writhing number (Mus musculus [12]): 8
16 | CCN1CCN2Cc3ccccc3-n3cccc3C2C1 (stereo unspecified) | 24 | 30 | 27 | 1.1 | 7.6 | 188 | 3.1 s | 
17 | CN1CCN2c3ccccc3Cn3cccc3C2C1 (stereo unspecified) [APTAZAPINE] | 2 | 8 | 5 | 6.5 | 0.5 | 59 | 8.1 s | Activity (Mus musculus [13]): 5; Exploratory activity (Mus musculus [14]): 8.8; Rotation number (Mus musculus [15]): 2; Rotation number (Mus musculus [16]): 2; Rotation number (Mus musculus [17]): 12; Rotation number (Mus musculus [18]): 5; Spontaneous motor activity (Mus musculus [19]): 168; inhibition in vivo at 10 mg/kg (Mus musculus [11]): 14%; Rotation number (Mus musculus [20]): 3; Rotation number (Mus musculus [21]): 8; Writhing number (Mus musculus [12]): 18; Time (Mus musculus [22]): 2.5 s
18 | CN(C)CCCN1c2ccccc2CCc2ccccc21 [IMIPRAMINE] | 36 | 48 | 40 |  |  |  |  | Activity (Mus musculus [1]): 4.8; inhibition in vivo at 10 mg/kg (Mus musculus [11]): 100%; Time (Mus musculus [5]): 5.7 s; Spontaneous motor activity (Mus musculus [6]): 183
